Laboratory results reported in article PMC3306175 (Journal of Immunology (Baltimore, Md. : 1950), 2009).
Peptide text beside a SMILES is read from it.

How the values were obtained:
[1] = test system: gliadin-reactive intestinal T cell lines (iTCLs) from HLA-DQ2+ celiac patients; assay: IFN-γ production; type: cell-based, human; settings: for Hierarchical clustering by intensity of IFN-γ responses (OD peptide / OD medium): 14 patients, Cluster 3.0, Pearson correlation; for IFN-γ response (in words): peptide 30 μg/ml; for Number of patients whose iTCL recognized the peptide (positive IFN-γ response) / Percentage of patients recognizing the peptide: 14 adult HLA-DQ2+ CD patients, positive = IFN-γ at least twice medium alone; for Potency in eliciting T cell responses relative to 33-mer: polyclonal iTCLs or peptide-specific TCCs
In short: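 iTCLs grown from collagenase-digested jejunal explants in X-Vivo15 with 5% AB serum, stimulated with irradiated PBMC, TG2-deamidated PT-gliadin (50 μg/ml) and IL-15 (10 ng/ml). T cells (3 × 10^4) were incubated with autologous EBV-B cells (6 × 10^4) and TG2-treated peptides (30 μg/ml; 37°C, 4 h, pH 6.8). IFN-γ was measured by ELISA at 48 h. Positive response: ≥2× medium. OD ratios were row/column-normalised, then clustered. Duplicates, ≥3 experiments.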

[2] = test system: DQ2-α-I/III-specific T cell clones from patient CD230204; assay: IFN-γ and proliferative responses of 17-mer-specific intestinal T cell clones; type: cell-based, human; settings: TCCs from patient CD230204; peptide 30 μg/ml (8–19 μM)
In short: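 T cell clones were derived from the patient's intestinal T cell line by limiting dilution with irradiated allogeneic PBMC, B-LCL and PHA. Peptides were deamidated with TG2 (1:1, 4 h, 37°C, Tris-HCl pH 6.8, CaCl2, NaCl, DTT). Each clone (1 × 10^4) was cultured with autologous B-LCL. IFN-γ ELISA on 48 h supernatants; proliferation by [3H]thymidine added for a further 16 h. Duplicates.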

[3] = molecular target: purified HLA-DQ2 molecules (Homo sapiens, UniProt P01909+P01920); assay: HLA-DQ2 binding assay; settings: read-out: IC50 of binding to purified HLA-DQ2; TG2-deamidated peptides; inhibition of 0.1–1 nM 125I-radiolabeled probe peptide binding to purified HLA-DQ2 (5–500 nM), 48 h in PBS; three or more independent assays
purified HLA-DQ2 molecules, sequence (P01920 33-261, other chains not shown): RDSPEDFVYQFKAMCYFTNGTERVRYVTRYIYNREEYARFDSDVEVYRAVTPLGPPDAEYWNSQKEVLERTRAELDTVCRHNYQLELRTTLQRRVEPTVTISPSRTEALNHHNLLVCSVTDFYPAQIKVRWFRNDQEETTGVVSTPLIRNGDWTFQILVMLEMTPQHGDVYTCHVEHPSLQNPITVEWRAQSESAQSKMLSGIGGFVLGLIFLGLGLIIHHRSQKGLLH

[4] = test system: DQ2-α-I/III- or DQ2-α-II-specific intestinal T cells; assay: Dose-response assays with peptide-pulsed irradiated APCs on iTCLs and TCCs; type: cell-based, human
In short: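 Autologous B-LCL APCs, irradiated, pulsed overnight at 37°C with 10-fold increasing doses of peptide. Peptide deamidated beforehand with TG2 (1:1 enzyme/substrate, 4 h, 37°C, Tris-HCl pH 6.8 with CaCl2, NaCl, DTT). APCs washed before adding T cells (3 × 10^4 iTCL or 1 × 10^4 TCC). IFN-γ ELISA on 48 h supernatants. Mean of duplicates; three separate experiments.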

[5] = test system: iTCLs from patient CD041051; assay: HLA restriction with anti-HLA-DR and anti-HLA-DQ blocking mAbs; type: cell-based, human; settings: peptide 15 μM; anti-HLA-DR and anti-HLA-DQ mAbs 10 μg/ml
In short: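 Intestinal T cell lines came from collagenase-digested mucosal explants, expanded with irradiated PBMC, TG2-deamidated peptic-tryptic gliadin (50 μg/ml) and IL-15. For the assay, B-LCL APCs were preincubated 10 min with anti-HLA-DR (clone L243) or anti-HLA-DQ (clone SPV-L3) before peptide. T cells were then added. IFN-γ was measured by ELISA in 48 h supernatants. Duplicate wells, at least three independent experiments.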

| Compound | Hierarchical clustering by intensity of IFN-γ responses (OD peptide / OD medium) [1] | Number of patients whose iTCL recognized the peptide (positive IFN-γ response) [1] | IFN-γ response (in words) ([1]; iTCL of patient CD090401) | other results |
| --- | --- | --- | --- | --- |
| LQPQQPFPQQPQQPYPQQPQ [DQ2-γ-V] | low intensity of IFN-γ responses | – | – | IFN-γ response (in words) ([1]; iTCL of patient CD230204): weakly |
| PFRPQQPYPQPQPQY [Glia-20] | – | no responses | – | – |
| CC(C)C[C@H](NC(=O)[C@H](CCC(N)=O)NC(=O)[C@@H](N)CC(C)C)C(=O)N[C@@H](CCC(N)=O)C(=O)N1CCC[C@H]1C(=O)N[C@@H](Cc1ccccc1)C(=O)N1CCC[C@H]1C(=O)N[C@@H](CCC(N)=O)C(=O)N1CCC[C@H]1C(=O)N[C@@H](CCC(N)=O)C(=O)N[C@@H](CC(C)C)C(=O)N1CCC[C@H]1C(=O)N[C@@H](Cc1ccc(O)cc1)C(=O)N1CCC[C@H]1C(=O)N[C@@H](CCC(N)=O)C(=O)N1CCC[C@H]1C(=O)N[C@@H](CCC(N)=O)C(=O)N[C@@H](CC(C)C)C(=O)N1CCC[C@H]1C(=O)N[C@@H](Cc1ccc(O)cc1)C(=O)N1CCC[C@H]1C(=O)N[C@@H](CCC(N)=O)C(=O)N1CCC[C@H]1C(=O)N[C@@H](CCC(N)=O)C(=O)N[C@@H](CC(C)C)C(=O)N1CCC[C@H]1C(=O)N[C@@H](Cc1ccc(O)cc1)C(=O)N1CCC[C@H]1C(=O)N[C@@H](CCC(N)=O)C(=O)N1CCC[C@H]1C(=O)N[C@@H](CCC(N)=O)C(=O)N1CCC[C@H]1C(=O)N[C@@H](Cc1ccccc1)C(=O)O [33-mer] (H-LQLQPFPQPQLPYPQPQLPYPQPQLPYPQPQPF-OH; N-terminus and C-terminus assumed) | strongest and more consistent responses | 7 patients | intermediate IFN-γ levels | Percentage of patients recognizing the peptide [1]: 50%; IFN-γ response (in words) ([1]; iTCL of patient CD041051): high response; IFN-γ production and proliferation of 17-mer-specific T cell clones [2]: vigorously reacted; IC50 [3]: 44 nM |
| SHIPGLERPSQQQPLPPQQTL [Glt(19–39)] | – | no intestinal T cell response | – | – |
| PQLPQFLQPQPYPQPQLPYPQPQPF [25-mer] | strongest and more consistent responses | – | – | Potency in eliciting T cell responses relative to 33-mer [1]: as potent as 33-mer |
| QPQQPFPQPQQPFPWQP [DQ2-ω-1] | strongest and more consistent responses | five | intermediate IFN-γ levels | IFN-γ production at 10-fold increased concentrations of peptide ([4]; iTCLs from patient CD041051): retained stimulatory activity even at low concentrations; Percentage of patients recognizing the peptide [1]: 35%; IFN-γ response (in words) ([1]; iTCL of patient CD041051): very high; IFN-γ response (in words) ([1]; iTCL of patient CD130406): responded; IFN-γ production and proliferation of 17-mer-specific T cell clones [2]: no cross-reactivity occurred; HLA restriction of recognition [5]: restricted by HLA-DQ2 |
| PQPQPFPPQLPYPQPQS [AG12] | low intensity of IFN-γ responses | – | recognized | – |
| QLQPFPQPQLPYPQPQP [17-mer] | strongest and more consistent responses | – | very high levels of IFN-γ | Potency in eliciting T cell responses relative to 33-mer [1]: as potent as 33-mer; IFN-γ production and proliferation of 17-mer-specific T cell clones [2]: produced high levels of IFN-γ and proliferated |
| PFPQQPQQPYPQQPQ [DQ2-γ-III] | low intensity of IFN-γ responses | – | recognized | IFN-γ response (in words) ([1]; iTCL of patient CD061204): recognizing |
| CC(C)C[C@H](NC(=O)[C@H](CCC(=O)O)NC(=O)[C@@H]1CCCN1C(=O)[C@H](CCC(N)=O)NC(=O)[C@@H]1CCCN1C(=O)[C@H](Cc1ccc(O)cc1)NC(=O)[C@@H]1CCCN1C(=O)[C@H](CCC(N)=O)NC(=O)[C@@H]1CCCN1C(=O)[C@@H](N)CCC(N)=O)C(=O)N1CCC[C@H]1C(=O)N[C@@H](Cc1ccc(O)cc1)C(=O)N1CCC[C@H]1C(=O)N[C@@H](CCC(N)=O)C(=O)N1CCC[C@H]1C(=O)N[C@@H](CCC(N)=O)C(=O)N1CCC[C@H]1C(=O)N[C@@H](Cc1ccccc1)C(=O)O [18-mer] (H-QPQPYPQPELPYPQPQPF-OH) | strongest and more consistent responses | – | very high levels of IFN-γ | – |
| GQGIIQPQQPAQLIR [DQ2-γ-II] | low intensity of IFN-γ responses | – | – | IFN-γ response (in words) ([1]; iTCL of patient CD061204): recognizing |
| QQPPFSQQQQSPFSQ [Glt-156] | – | no intestinal T cell response | – | – |
| QIPQQQQIPQQPQQF [Glu-5] | – | – | weak IFN-γ response | – |
| QLQPFPQPTLPYPQPQS [T65] | strongest and more consistent responses | four | recognized | – |
| PQQPQQSFPQQQQPA [DQ2-γ-I] | low intensity of IFN-γ responses | 5 patients | – | IFN-γ response (in words) ([1]; iTCL of patient CD230204): weakly |
| PQPQPFLPQLPYPQPQS [AG11] | strongest and more consistent responses | – | – | – |
| CC(C)C[C@H](NC(=O)[C@H](CCC(N)=O)NC(=O)[C@@H](N)CC(C)C)C(=O)N[C@@H](CCC(N)=O)C(=O)N1CCC[C@H]1C(=O)N[C@@H](Cc1ccccc1)C(=O)N1CCC[C@H]1C(=O)N[C@@H](CCC(N)=O)C(=O)N1CCC[C@H]1C(=O)N[C@@H](CCC(=O)O)C(=O)N[C@@H](CC(C)C)C(=O)N1CCC[C@H]1C(=O)N[C@@H](Cc1ccc(O)cc1)C(=O)O [13-mer] (H-LQLQPFPQPELPY-OH) | strongest and more consistent responses | five | very high levels of IFN-γ | Potency in activating DQ2-α-II-specific iTCLs (dose-response) ([4]; iTCLs from CD041051, APCs pulsed overnight with 10-fold increasing doses of TG2-deamidated peptide): weak stimulatory capacity and only at very high concentration (10 μM); IFN-γ response (in words) ([1]; iTCL of patient CD041051): weak IFN-γ production |
